According to ChEMBL document CHEMBL1124161, “4-Hydroxy-3-quinolinecarboxamides with antiarthritic and analgesic activities” (J Med Chem, 1988):
The source made the active and inactive calls. The rule behind the calls is not given here.

Legend:
Rattus norvegicus [1] = test: Ulcerogenic effect against gastric ulcer in rats after oral administration; format: functional, Stomach
How it was run: (§1)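 Groups of eight female rats (120–150 g), fasted 24 h, dosed orally; killed 7 h later and stomachs scored. Ulceration index = (mean ulcer degree × rats with ulcers / number of rats) × 100, ulcers being scores above 0.5. ED100 (index 100, max 300) read graphically.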

Rattus norvegicus [2] = test: Antiinflammatory activity against carrageenan-induced foot edema in rat after peroral administration; format: functional; details: po
How it was run: (§2)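 Groups of eight male Sprague-Dawley rats (150–180 g) dosed orally at the time of subplantar injection of 0.5 mg carrageenin. Paw volume difference measured before and 5 h after injection. Expressed as ED40, estimated graphically or by Litchfield–Wilcoxon probit analysis.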

Rattus norvegicus [3] = test: Antiarthritis activity against adjuvant-induced arthritis in rats after peroral administration; range is (1.9-5.3); format: functional; details: po
How it was run: (§3)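 Groups of five male Lewis rats, 40–50 days old, given intraplantar injection in right hind paw of 0.6 mg Mycobacterium butyricum in 0.1 mL Bayol 55. Drug given in food from adjuvant day to day 17. Injected and noninjected hind paw volumes measured day 17 against normal controls. ED50 by least-squares curve fitting or Litchfield–Wilcoxon probit.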

Rattus norvegicus [4] = test: Ulcerogenic effect against intestinal ulcer in rats after oral administration; format: functional
How it was run: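 Nonfasted male rats (150–180 g) killed 24 h after oral dosing, and intestinal ulcers scored. Ulceration index = (mean degree × rats with ulcers / rats) × 100. ED100 (index 100) determined graphically.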

Mus musculus [5] = test: Analgesic activity against acetic acid induced writhing test in mouse after peroral administration (treatment was 6 hr before testing); format: functional; details: po
How it was run: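 Groups of 10 female mice (20–22 g), fasted 7 h, dosed orally 6 h before ip injection of 0.2 mL 1% aqueous acetic acid. Stretching and writhing movements counted from minute 5 to 20 after irritant. ED50 evaluated graphically or by computerized least-squares curve fitting.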

Cyclooxygenase = target: T1, Cyclooxygenase (Bos taurus, UniProt O62664+O62698); test: Inhibition of bovine Prostaglandin G/H synthase in seminal vesicle microsomes in vitro
T1 sequence (O62664 whole entry): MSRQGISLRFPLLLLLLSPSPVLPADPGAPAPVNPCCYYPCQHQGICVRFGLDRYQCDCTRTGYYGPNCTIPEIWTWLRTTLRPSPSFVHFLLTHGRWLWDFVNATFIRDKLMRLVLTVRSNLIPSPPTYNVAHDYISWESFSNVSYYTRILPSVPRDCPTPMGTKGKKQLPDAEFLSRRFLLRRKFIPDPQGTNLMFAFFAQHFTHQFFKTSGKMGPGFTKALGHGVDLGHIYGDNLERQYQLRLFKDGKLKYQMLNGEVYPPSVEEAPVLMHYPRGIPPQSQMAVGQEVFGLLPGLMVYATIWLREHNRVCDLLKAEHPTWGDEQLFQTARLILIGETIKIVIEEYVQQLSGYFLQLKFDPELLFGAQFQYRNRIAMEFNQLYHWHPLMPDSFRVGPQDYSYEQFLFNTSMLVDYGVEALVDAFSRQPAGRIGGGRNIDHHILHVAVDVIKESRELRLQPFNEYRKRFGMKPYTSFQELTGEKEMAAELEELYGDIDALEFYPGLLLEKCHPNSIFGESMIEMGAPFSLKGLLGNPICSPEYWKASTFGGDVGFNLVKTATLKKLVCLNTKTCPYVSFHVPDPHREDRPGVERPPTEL
T1 sequence (O62698 whole entry): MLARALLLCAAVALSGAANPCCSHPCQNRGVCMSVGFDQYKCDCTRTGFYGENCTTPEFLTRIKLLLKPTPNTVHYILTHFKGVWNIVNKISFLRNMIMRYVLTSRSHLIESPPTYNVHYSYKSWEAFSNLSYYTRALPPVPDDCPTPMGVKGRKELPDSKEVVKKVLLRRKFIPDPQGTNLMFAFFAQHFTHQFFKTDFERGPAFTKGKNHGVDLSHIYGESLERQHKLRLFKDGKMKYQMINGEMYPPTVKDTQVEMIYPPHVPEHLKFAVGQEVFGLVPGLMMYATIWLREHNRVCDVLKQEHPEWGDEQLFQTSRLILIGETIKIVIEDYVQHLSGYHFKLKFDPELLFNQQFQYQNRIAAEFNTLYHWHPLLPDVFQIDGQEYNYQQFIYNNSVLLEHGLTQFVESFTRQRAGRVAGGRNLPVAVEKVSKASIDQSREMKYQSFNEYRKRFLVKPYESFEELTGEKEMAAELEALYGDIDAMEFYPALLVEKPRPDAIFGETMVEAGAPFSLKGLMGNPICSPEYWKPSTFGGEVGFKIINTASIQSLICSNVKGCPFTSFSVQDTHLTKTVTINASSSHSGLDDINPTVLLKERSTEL

Rattus norvegicus [6] = test: Anti-arthritis activity against adjuvant-induced arthritis in rats after peroral administration; format: functional; details: Rattus norvegicus, po; read-out: ED50; how it was run: as §3
[7] = target: T2, Polyunsaturated fatty acid 5-lipoxygenase (Rattus norvegicus, UniProt P12527); test: Inhibition of 5-lipoxygenase from rat peritoneal neutrophils in vitro
T2 sequence (P12527 whole entry): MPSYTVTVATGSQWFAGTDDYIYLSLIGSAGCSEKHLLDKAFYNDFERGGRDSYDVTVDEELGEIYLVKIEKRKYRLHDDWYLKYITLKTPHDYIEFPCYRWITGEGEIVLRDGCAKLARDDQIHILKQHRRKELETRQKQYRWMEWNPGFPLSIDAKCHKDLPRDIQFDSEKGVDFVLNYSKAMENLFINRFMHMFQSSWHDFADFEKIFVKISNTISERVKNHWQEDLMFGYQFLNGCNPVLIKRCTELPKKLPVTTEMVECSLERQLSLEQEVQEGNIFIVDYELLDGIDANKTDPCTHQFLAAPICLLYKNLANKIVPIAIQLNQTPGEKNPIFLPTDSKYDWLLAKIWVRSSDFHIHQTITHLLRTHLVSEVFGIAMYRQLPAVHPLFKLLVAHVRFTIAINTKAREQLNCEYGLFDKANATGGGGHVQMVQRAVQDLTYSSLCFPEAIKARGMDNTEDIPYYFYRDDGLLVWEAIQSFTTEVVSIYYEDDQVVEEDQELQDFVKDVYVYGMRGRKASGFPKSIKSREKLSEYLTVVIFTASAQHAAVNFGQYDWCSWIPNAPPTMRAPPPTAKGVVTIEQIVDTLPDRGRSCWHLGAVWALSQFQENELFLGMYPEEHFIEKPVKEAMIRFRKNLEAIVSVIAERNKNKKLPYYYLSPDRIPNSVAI

Mus musculus [8] = test: Analgesic activity against acetic acid induced writhing test in mouse after peroral administration; format: functional
Rattus norvegicus [9] = test: Ulcerogenic effect against intestinal ulcer in rats after oral administration of 500 mg/kg; IA=Inactive; format: functional, organism-based; design: dose 500 mg/kg
How it was run: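 Nonfasted male rats (150–180 g) killed 24 h after oral dosing; intestinal ulcers scored and ulceration index computed from mean ulcer degree times fraction of rats with ulcers ×100; ED100 (index 100) determined graphically.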

Rattus norvegicus [10] = test: (§4) Ulcerogenic effect against gastric ulcer in rat after oral administration; format: functional, Stomach; how it was run: as §1
Mus musculus [11] = test: Analgesic activity against acetic acid induced writhing test in mouse after peroral administration; range is (3.2-7.9); format: functional; details: po
Rattus norvegicus [12] = test: Antiinflammatory activity against carrageenan-induced foot edema in rat after peroral administration calculated from 4 doses; format: functional; details: po; how it was run: as §2
Rattus norvegicus [13] = test: Antiinflammatory activity against carrageenan-induced foot edema in rat after peroral administration calculated from at least four doses
Rattus norvegicus [14] = test: as §4; format: functional; details: Stomach; how it was run: as §1
[15] = Mus musculus, po, read-out: ED50

Compound	ED100 (Rattus norvegicus [1]) [mg/kg]	ED40 (Rattus norvegicus [2]) [mg/kg]	ED50 (Rattus norvegicus [3]) [mg/kg]	ED100 (Rattus norvegicus [4]) [mg/kg]	ED50 (Mus musculus [5]) [mg/kg]	IC50 (Cyclooxygenase) [µM]	ED50 (Rattus norvegicus [6]) [mg/kg]	IC50 [7] [µM]	ED50 (Mus musculus [8]; [15]) [mg/kg]	ED100 (Rattus norvegicus [9])	ED100 (Rattus norvegicus [10]) [mg/kg]	ED50 (Mus musculus [11]) [mg/kg]	ED40 (Rattus norvegicus [12]) [mg/kg]	ED40 (Rattus norvegicus [13]) [mg/kg]	ED100 (Rattus norvegicus [14]) [mg/kg]	ED50 (Mus musculus [8]) [mg/kg]
CC[C@H](N)c1nc2c(C(F)(F)F)cccc2c(O)c1C(=O)Nc1nccs1	80	10	3.1	>100	30	1.4	5	18	35							
O=C(Nc1nccs1)c1cnc2c(C(F)(F)F)cccc2c1O						2.8		35	5	inactive	>500	5	> 100			
O=C(Nc1nccs1)c1c(C(F)(F)F)nc2c(C(F)(F)F)cccc2c1O						0.4	3.8	3	0.5					3.5	15	0.5
